The target in experiment [1] is T1, 3-oxo-5-alpha-steroid 4-dehydrogenase 1 (Homo sapiens, UniProt P18405).
T1 sequence (P18405 whole entry): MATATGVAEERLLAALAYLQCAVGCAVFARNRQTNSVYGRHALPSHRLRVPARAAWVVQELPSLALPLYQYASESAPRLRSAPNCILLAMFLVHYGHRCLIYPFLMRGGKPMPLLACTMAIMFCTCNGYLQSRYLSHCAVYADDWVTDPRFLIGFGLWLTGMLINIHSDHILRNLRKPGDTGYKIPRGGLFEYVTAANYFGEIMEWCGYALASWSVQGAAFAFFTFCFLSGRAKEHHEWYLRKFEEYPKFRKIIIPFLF
In words: In vitro inhibitory activity against Steroid 5-alpha-reductase type I.

The target of experiment [2] is T2, 3-oxo-5-alpha-steroid 4-dehydrogenase 2 (Homo sapiens) (UniProt P31213).
T2 sequence (whole entry): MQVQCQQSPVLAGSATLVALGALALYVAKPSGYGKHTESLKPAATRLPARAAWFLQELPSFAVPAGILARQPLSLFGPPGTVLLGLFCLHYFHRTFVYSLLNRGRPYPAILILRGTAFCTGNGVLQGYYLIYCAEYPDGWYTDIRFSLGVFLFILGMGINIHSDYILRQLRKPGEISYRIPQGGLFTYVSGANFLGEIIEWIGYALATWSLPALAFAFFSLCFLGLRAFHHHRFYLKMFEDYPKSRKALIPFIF
In words: In vitro inhibitory activity against Steroid 5-alpha-reductase type 2 at a concentration of 40 uM.

In experiment [3] the target is T3, 3-oxo-5-alpha-steroid 4-dehydrogenase 2 (Homo sapiens, UniProt P31213).
T3 sequence (P31213 whole entry): T2 sequence (whole entry)
In words: In vitro inhibitory activity against Steroid 5-alpha-reductase type 2. Put shortly:
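Type 2 SR enzyme preparation, with inhibitors prepared and tested as in the type 1 assay. The mixture of labelled (80 nM) and unlabelled testosterone substrate is incubated 1 h at 37 °C. Androgens are separated by HPLC and quantified by in-line flow radioactivity detection. The assay is calibrated with known type 2 inhibitors.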

The target of experiment [4] is T2, 3-oxo-5-alpha-steroid 4-dehydrogenase 2 (Homo sapiens). In words: In vitro inhibitory activity against Steroid 5-alpha-reductase type 2 at a concentration of 10 uM.

In general, IC50 refers to the concentration at which inhibition is half-maximal. In general, inhibition refers to the drop in the measured response relative to a control, in per cent. High values mean a strong effect, low ones a weak effect. `CN1C(=S)CC[C@@]2(C)C1=CCc1cc(Cl)ccc12` displayed an IC50 in experiment [1] of 377 nM. The molecule further displayed an inhibition in experiment [2] of 13.2%. The matching figures for `CN1CC(c2ccccc2)CCC1=O` (centres undefined): 2480 nM and 13.5%. Regarding `O=C(O)c1ccc2c(c1)CCc1cc(/C=C/c3ccccc3)ccc1-2`, the half-maximal inhibitory concentration (IC50) in experiment [3] came out at 340 nM; in experiment [1] it was 152 nM. On the same counts, the results for `CN1CC(c2ccc(/N=N/c3ccccc3)cc2)CCC1=O` (centres undefined) are 579 nM and 302 nM.

`CN1CC(c2ccc(Cl)cc2)CCC1=O` (centres undefined): the IC50 in experiment [1] amounted to 1690 nM.

As for `CN1C(=S)CC[C@@H]2c3ccccc3CC[C@H]21`, in experiment [1], half-maximal inhibition (IC50) was put at 1450 nM. Moreover, the inhibition in experiment [2] was 19.9%. `CN1CC(c2ccc(Cl)cc2)CCC1=S` (centres undefined): in experiment [1], half-maximal inhibition (IC50) required 3360 nM. This molecule also gave an inhibition in experiment [2] of 14%.

Turning to `CN1C(=O)CC[C@@]2(C)C1=CCc1cc(Cl)ccc12`, the midpoint of inhibition in experiment [1], the IC50, lay at 120 nM. This counts as sub-micromolar. Consider `CN1CC(c2ccc(/C=C/c3ccccc3)cc2)CCC1=O` (centres undefined), for which the values for the half-inhibitory concentration (IC50) in experiment [3] and in experiment [1] were 617 nM and 107 nM, respectively. For `CN1C(=S)CC[C@]2(C)c3ccc(Cl)cc3CC[C@@H]12`, half-maximal inhibition in experiment [1] (IC50) required 183 nM. Moreover, in experiment [2], the inhibition came out at 21.6%. `O=C(O)c1ccc2c(c1)CCc1cc(Br)ccc1-2`: in experiment [4], the inhibition amounted to 20%.
